Compound activity as filed in PubChem.
HEK293 NFkB inh – lowers PMA/ionomycin-induced NF-kB signal in HEK293 cells; HEK-293 NF-kB luciferase reporter, luminescence; inhibition, % at 3 µM; 62,000 tested, 0.21% active; AID 465;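 active means inhibition above the mean of all tested compounds plus 3 SD, cut at about 40% in these data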;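 further: 0% = stimulated DMSO wells and 100% = 10 µM reference inhibitor 5653914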
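Signal: luciferase luminescence; Material: HEK-293 cells with stable firefly luciferase reporter driven by four HIV NF-kB elements; Probe or stimulus: PMA with ionomycin; Replication: tested once; Times: 1 h compound pretreatment, then 16 h stimulation at 37 °C, 5% CO2; Benchmarks: DMSO and 10 µM reference inhibitor; Evaluation: per-plate % inhibition versus controls.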
5HT1E antag – 5-HT1E (human) receptor antagonism | CHO 5-HT1E Ga15 NFAT-bla reporter, FRET, antagonist | inhibition, % at 6 µM | 65,000 tested, 0.99% active | AID 571;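 active means inhibition above a set limit, the mean inhibition across every tested compound plus 3 SD, cut at about 29% in these data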;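 further: signal is the 460 over 535 nm emission ratio of beta-lactamase substrate; 0% = agonist plus DMSO wells and 100% = wells without agonist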
Target sequence (P28566 whole entry, looked up): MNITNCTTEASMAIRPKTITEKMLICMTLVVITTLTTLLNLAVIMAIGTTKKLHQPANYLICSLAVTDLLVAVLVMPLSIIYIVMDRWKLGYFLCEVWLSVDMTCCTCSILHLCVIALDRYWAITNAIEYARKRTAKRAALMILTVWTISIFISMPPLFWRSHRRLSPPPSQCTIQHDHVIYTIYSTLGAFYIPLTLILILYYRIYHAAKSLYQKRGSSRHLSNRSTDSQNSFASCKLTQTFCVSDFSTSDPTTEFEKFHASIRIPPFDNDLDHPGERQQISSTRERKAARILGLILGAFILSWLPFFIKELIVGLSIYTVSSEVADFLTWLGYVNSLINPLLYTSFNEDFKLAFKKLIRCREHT
5HT1E ag – 5-HT1E (human) receptor agonism; P28566; CHO 5-HT1E Ga15 NFAT-bla reporter, FRET; 0% DMSO wells, 100% control agonist wells; activation, % at 6 µM; 65,000 tested, 0.69% active;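 active means activation above a set limit, the screen-wide mean activation plus 3 SD, cut at about 8.5% in these data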;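 further: 100% = positive control agonist at 1 µM giving full maximal response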
Jurkat viability – reduces viability or proliferation of Jurkat cells. Jurkat E6.1 viability, ATP luminescence, 48 h. inhibition, % at 4 µM. 56,000 tested, 1.2% active. AID 463;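 active means inhibition above the mean inhibition of all tested compounds plus 3 SD, cut at about 28% in these data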
5HT1a antag – 5-HT1a (human) receptor antagonism | P08908 | CHO 5-HT1a Ga15 NFAT-bla reporter, antagonist mode | inhibition, % at 10 µM | 62,000 tested, 0.68% active | AID 612;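 active means inhibition above the mean of all tested compounds plus 3 SD, cut at about 43% in these data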;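 further: receptor stimulated by 5-CT agonist at 100 nM near EC80; beta-lactamase reporter measured by ratiometric fluorescence of a cleavable substrate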
HTR1A agonist – agonists of human 5-HT1a serotonin receptor | 65,000 tested, 0.56% active | activation, % at 10 µM | CHO 5-HT1a Ga15 NFAT-bla reporter, FRET ratio; 0% basal, 100% maximal reference agonist;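 active means activation above the screen-wide mean activation plus 3 SD, cut at about 19% in these data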;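 further: 0% = DMSO wells and 100% = 5-CT at EC100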
Numbers without * were called inactive. The list is not random: actives were taken first. Their share in the collection is about 3.3%.

Cc1nc(SCc2nc3ccccc3[nH]2)c2oc3ccccc3c2n1 was read as HEK293 NFkB inh 13, 5HT1E antag 39*, 5HT1E ag 0, Jurkat viability 0, 5HT1a antag 32 and HTR1A agonist 0.
For Cc1sc(NC(=O)c2ccco2)c(C(c2cccnc2)N2CCN(c3ccc(F)cc3)CC2)c1C (stereo not drawn) the results were HEK293 NFkB inh 12, 5HT1E antag -18, 5HT1E ag 4, Jurkat viability 35*, 5HT1a antag 0 and HTR1A agonist 2.
COc1ccc2c(c1)c1nnc(SCC(=O)N3C(C)CCCC3C)nc1n2C (stereo not drawn) was read as HEK293 NFkB inh 21, 5HT1E antag 16, 5HT1E ag 2, Jurkat viability 3, 5HT1a antag -23 and HTR1A agonist 5.
For Cc1ccccc1-n1ncc2c(SCC(=O)NCc3cccs3)ncnc21 the results were HEK293 NFkB inh 10, 5HT1E antag 4, 5HT1E ag 1, Jurkat viability 40*, 5HT1a antag 4 and HTR1A agonist 1.
`CCOC(=O)C1=C(C)N=C2SC(C)C(=O)N2C1c1cccc(F)c1` (stereo not drawn) gave 5HT1E antag 3, 5HT1E ag 0 and HTR1A agonist 1.
Screening CCCn1c(=NC(=O)c2ccco2)c(C(=O)OCC)cc2c(=O)n3ccccc3nc21 returned HEK293 NFkB inh 15, 5HT1E antag 2, 5HT1E ag 3, Jurkat viability 13, 5HT1a antag 22 and HTR1A agonist 7.
For COc1ccc(Cn2c(=O)oc3ccc(C)cc32)cc1OC the results were HEK293 NFkB inh 13, 5HT1E antag 19, 5HT1E ag 0, Jurkat viability 40*, 5HT1a antag 15 and HTR1A agonist -2.
`COc1cc(C2NC(=O)NC(C)=C2C(=O)OC2CCCCC2)cc(Br)c1O` (stereo not drawn) gave HEK293 NFkB inh 18, 5HT1E antag 0, 5HT1E ag 0, Jurkat viability -4, 5HT1a antag 0 and HTR1A agonist -1.
O=C(CSc1nnnn1-c1cccnc1)NCc1cccs1 was read as HEK293 NFkB inh 13, 5HT1E antag 2, 5HT1E ag -1, Jurkat viability 7, 5HT1a antag -7 and HTR1A agonist 2.
For COc1cc2c(cc1OC)/C(=C/C#N)NC(C)(C)C2 the results were HEK293 NFkB inh 12, 5HT1E antag 44*, 5HT1E ag -1, Jurkat viability 6, 5HT1a antag 46* and HTR1A agonist -1.
`CC(C)OC(=O)CSc1nnc(-c2cccnc2)n1Cc1ccccc1` gave HEK293 NFkB inh 20, 5HT1E antag -8, 5HT1E ag 0, Jurkat viability 1, 5HT1a antag -1 and HTR1A agonist -1.
COC(=O)c1[nH]c2cc(OC)c(OC)cc2c1NC(=O)CN1CCN(Cc2ccccc2)CC1 was read as HEK293 NFkB inh -9, 5HT1E antag 39*, 5HT1E ag 0, Jurkat viability 6, 5HT1a antag 7 and HTR1A agonist 1.
`CCOC(=O)C1CCCN(CC(=O)NC2CC2)C1` (stereo not drawn) gave HEK293 NFkB inh 6, 5HT1E antag 2, 5HT1E ag 0, Jurkat viability -5, 5HT1a antag -1 and HTR1A agonist 22*.
`COc1ccccc1NC(=O)C(C)NS(=O)(=O)c1ccc(Cl)cc1` (stereo not drawn) gave HEK293 NFkB inh -6, 5HT1E antag 9, 5HT1E ag -1, Jurkat viability 0, 5HT1a antag 8 and HTR1A agonist -3.
`O=C(Nc1nc(-c2ccc(S(=O)(=O)N3CCCCCC3)cc2)cs1)c1cccs1` gave HEK293 NFkB inh 12, 5HT1E antag -10, 5HT1E ag 2, Jurkat viability 29*, 5HT1a antag -15 and HTR1A agonist 5.
Screening Cc1onc(-c2ccccc2)c1C(=O)Nc1sc2c(c1C#N)CCC2 returned HEK293 NFkB inh 8, 5HT1E antag -3, 5HT1E ag -1, Jurkat viability 49*, 5HT1a antag 6 and HTR1A agonist -1.
`O=C(CCCCCn1c(=O)[nH]c2ccccc2c1=O)NCCCN1CCN(c2ccccc2F)CC1` gave HEK293 NFkB inh 19, 5HT1E antag -1, 5HT1E ag 1, Jurkat viability 0, 5HT1a antag 29 and HTR1A agonist 9.
CCOc1cccc(-c2nnc3n2N=C(c2cc(OC)ccc2OC)CS3)c1 was read as HEK293 NFkB inh 30, 5HT1E antag 61*, 5HT1E ag 0, 5HT1a antag 31 and HTR1A agonist 1.
`COc1c2c(nc3occc13)C(CCC(C)(C)O)(OC)C(O)CC2` (stereo not drawn) gave HEK293 NFkB inh 10, 5HT1E antag -13, 5HT1E ag 26*, Jurkat viability -6, 5HT1a antag -11 and HTR1A agonist -2.
For COc1cccc(Cn2c(-c3nonc3N)nc3ccccc32)c1 the results were HEK293 NFkB inh 12, 5HT1E antag 39*, 5HT1E ag 0, Jurkat viability 81*, 5HT1a antag 46* and HTR1A agonist -2.
`COc1ccccc1NC(=O)N1CCc2[nH]c3ccc(F)cc3c2C1` gave HEK293 NFkB inh 9, 5HT1E antag 29*, 5HT1E ag -2, Jurkat viability 0, 5HT1a antag 29 and HTR1A agonist 1.
For CCN(CC)c1nc2cc(OC)ccc2cc1C#N the results were HEK293 NFkB inh 6, 5HT1E antag 11, 5HT1E ag 1, Jurkat viability 1, 5HT1a antag -11 and HTR1A agonist 3.
Cc1cc(NCCN2CCOCC2)n2nc(C)c(-c3ccccc3)c2n1 was read as HEK293 NFkB inh 10, 5HT1E antag 24, 5HT1E ag 0, Jurkat viability 6, 5HT1a antag 10 and HTR1A agonist -1.
`Cc1ccc(-n2c(SCC(=O)N3CCOCC3)nnc2-c2cccnc2)cc1C` gave HEK293 NFkB inh 3, 5HT1E antag -1, 5HT1E ag 44*, Jurkat viability 15, 5HT1a antag -4 and HTR1A agonist 3.
`COc1ccc(NC(=O)C2CCCN(c3c4c(nc5ncnn35)CCC4)C2)cc1OC` (stereo not drawn) gave HEK293 NFkB inh 17, 5HT1E antag 6, 5HT1E ag 0, Jurkat viability 7, 5HT1a antag -15 and HTR1A agonist 1.
COc1cc2c(cc1OC)-c1cc(NC3CCCCCC3)nc(=O)n1CC2 was read as HEK293 NFkB inh 7, 5HT1E antag 49*, 5HT1E ag 1, Jurkat viability -5, 5HT1a antag 13 and HTR1A agonist 1.
CC1=NC(C(F)(F)F)(C(F)(F)F)C2=C(CC(C)(C)CC2=O)N1Cc1ccco1 was read as HEK293 NFkB inh 12, 5HT1E antag 0, 5HT1E ag -1, Jurkat viability -4, 5HT1a antag 10 and HTR1A agonist 2.
For CCn1c(SCC(=O)Nc2cc3oc4ccccc4c3cc2OC)nnc1-c1cccs1 the results were HEK293 NFkB inh 5, 5HT1E antag 5, 5HT1E ag -1, Jurkat viability 9, 5HT1a antag 4 and HTR1A agonist 25*.
